According to ChEMBL document CHEMBL3098028, “Synthesis and in vitro and in vivo pharmacological evaluation of new 4-aminoquinoline-based compounds” (ACS Med Chem Lett, 2013):
pIC50: −log10 of the molar value.

What was measured:
[1] = test system: Plasmodium falciparum; assay: Antiplasmodial activity against chloroquine-sensitive Plasmodium falciparum 3D7 after 24 hrs by [3H]hypoxanthine incorporation assay; format: functional, organism-based
Outline: (§1)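 Antiplasmodial testing was done at the Swiss Tropical and Public Health Institute. Chloroquine, the reference drug, was tested as its diphosphate salt.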

[2] = test system: Plasmodium falciparum; assay: Antiplasmodial activity against chloroquine-resistant Plasmodium falciparum W2 after 24 hrs by [3H]hypoxanthine incorporation assay; format: functional, organism-based; outline: as §1
[3] = test system: Plasmodium falciparum; assay: Antiplasmodial activity against chloroquine-resistant Plasmodium falciparum K1 after 24 hrs by [3H]hypoxanthine incorporation assay; format: functional, organism-based; outline: as §1
[4] = test system: Plasmodium falciparum; assay: Resistance index, ratio of IC50 for chloroquine-resistant Plasmodium falciparum K1 to IC50 for chloroquine-sensitive Plasmodium falciparum 3D7; format: functional
[5] = test system: Plasmodium berghei; assay: Antimalarial activity against Plasmodium berghei ANKA infected in C57BL/6 mouse assessed as reduction in parasitemia at 15 mg/kg, po qd for 4 days measured on day 7 by light microscopic analysis relative to control; format: functional; set-up: scale not given: the % may be the effect or the level left

Compound	pIC50 [1]	pIC50 [2]	pIC50 [3]	Ratio IC50 [4]	Activity [5] [%]
CC(C)(C)n1nnnc1C(NCCCCNc1ccnc2cc(Cl)ccc12)c1ccccc1 (configuration not stated)	8.70	7.70	8.10	4	
Clc1ccc2c(NCCNC(c3ccccc3)c3nnn[nH]3)ccnc2c1 (configuration not stated)			4.83		
COc1ccc(C(NCCNc2ccnc3cc(Cl)ccc23)c2nnn[nH]2)cc1 (configuration not stated)			4.88		
CCN(CC)CCCC(C)Nc1ccnc2cc(Cl)ccc12 (configuration not stated) [CHLOROQUINE]					90.6
